# E-sel inducer: E-selectin induction in HUVECs, primary screen, imaging, HUVEC, immunofluorescence imaging, single point | P16581 | normalized: neutral wells 0, TNF-alpha wells 100 | activation, % at 7.58 µM | actives 0.37% (n = 260,000);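 active means mean E-selectin-positive cell signal at least 10% of the positive control, reached in at least 60% of replicates, without over 20% cell loss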
#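 Assay system: HUVEC, human umbilical vein endothelial cells / Amount: 3,000 HUVEC/well / Controls: TNF-alpha positive control, DMSO neutral control / Compound dosing: single concentration / Medium: EGM-2 over gelatin coat / Evaluation: percent E-selectin-positive cells / Signal: immunofluorescence imaging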
# FGF22 binding: binders of human FGF22 protein, primary screen, FGF22 synaptogenesis inhibitor project, biophysical, thermal shift, single point; Fibroblast growth factor 22 (Homo sapiens), Q9HCT0; recombinant FGF22 thermal shift, SYPRO orange fluorescence; percent of sucrose octasulfate shift, DMSO zero; activity (Tm shift, normalised), % at 9.99 µM; actives 1.5% (n = 340,000); AID 651658, 2012;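 active means mean Tm shift, scaled 0 neutral to 100 positive control, at about 1.3% or above, every replicate too, limit read from the data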
# Target sequence (Q9HCT0 whole entry, looked up): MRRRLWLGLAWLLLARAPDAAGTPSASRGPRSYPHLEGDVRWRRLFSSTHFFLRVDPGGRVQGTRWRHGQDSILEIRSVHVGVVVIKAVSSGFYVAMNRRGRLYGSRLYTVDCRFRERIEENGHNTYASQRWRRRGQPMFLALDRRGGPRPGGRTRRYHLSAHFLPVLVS
# FN deposition inh: inhibitors of fibronectin matrix deposition, primary screen, AH1F cells, Alexa488-fibronectin fluorescence, plate reader. actives 0.086% (n = 350,000). AID 743247, 2014. inhibition, % at 12.6 µM. AH1F fibroblasts, overnight;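 active means mean inhibition across replicates of 30% or more, regardless of how many single replicates reach that level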;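 further: positive control wells lacked labelled fibronectin entirely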
#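 Assay system: AH1F fibroblasts / Quantity: 10000 cells per well / Medium: DMEM plus 2% serum, read in PBS / Reagent: labelled fibronectin 24 nM / Dosing: single dose, pinned / Times: 1 h cell attachment, overnight exposure to compound and label / Signal: fluorescence, ex 485 nm, em 525 nm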
# Ecoli rRNA inh: reduced GFP signal of wild-type E. coli, primary screen, bacterial rRNA inhibitor project, GFP/RFP fluorescence, OD600, single point. actives 1.6% (n = 350,000). AID 720706, 2013. GFP signal change (wild-type ribosome), % (concentration not given with the values). E. coli WT GFP vs humanized-ribosome RFP mutants, 24 h; hits give low values; DMSO median 0, no signal -100;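 active means significant combined selectivity score with lowered wild-type GFP, culture density cut under 30%, mutant RFP and density less affected; inactive means any of these conditions unmet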
# SIRT5 block: SIRT5 desuccinylase inhibitors, primary screen, biochemical, fluorescence imaging, single point, set 5 | NAD-dependent protein deacylase sirtuin-5, mitochondrial (Homo sapiens), Q9NXA8 | Purified SirT5, succinyl-peptide AMC, trypsin-coupled fluorescence | inhibition, % at 15 µM | actives 1.1% (n = 330,000) | AID 652115, 2013; in the data active means inhibition above about 15%
# Target sequence (Q9NXA8 whole entry, looked up): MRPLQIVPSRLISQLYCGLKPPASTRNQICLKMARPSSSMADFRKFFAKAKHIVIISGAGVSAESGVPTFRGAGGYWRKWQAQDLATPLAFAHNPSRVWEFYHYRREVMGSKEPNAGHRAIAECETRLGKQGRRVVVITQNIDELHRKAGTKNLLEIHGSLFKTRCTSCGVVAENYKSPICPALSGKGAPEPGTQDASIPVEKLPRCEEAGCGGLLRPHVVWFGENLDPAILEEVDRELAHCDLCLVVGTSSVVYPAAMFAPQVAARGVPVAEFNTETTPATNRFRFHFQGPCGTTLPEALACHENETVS
# Statin myotox sup: suppressors of statin myotoxicity in C2C12 myotubes, primary screen, cell-based, single point, plate reader. C2C12 myotubes + simvastatin, ATP luminescence, 48 h; scaled: DMSO 0, geranylgeraniol control 100. rescue of ATP level, % at 7.49 µM. actives 0.78% (n = 330,000). AID 602340, 2012;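 active means mean ATP rescue above about 67%, or every replicate alone reaching that limit, limit read from the data, passing the limit was not always enough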;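 further: myotubes were challenged with 10 µM simvastatin during compound exposure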
# Starred values were filed as active, the others as inactive; · = not tested or not shown. Hits are enriched below; roughly 4% of the tested compounds scored in any of these assays.
SMILES,E-sel inducer,FGF22 binding,FN deposition inh,Ecoli rRNA inh,SIRT5 block,Statin myotox sup
COc1ccccc1N(CC(=O)NCCSc1ccccc1)S(=O)(=O)c1ccccc1,·,0,-5,-31*,-2,·
CN(C)Cc1nnnn1-c1ccccc1,·,0,-1,2,4,6
C[C@@H]1CN([C@@H](C)CO)C(=O)Cc2cc(NS(=O)(=O)c3ccc(Cl)cc3)ccc2O[C@@H]1CN(C)Cc1ccncc1,-13,0,-6,-3,-3,5
Cc1nnc(NC(=O)c2cc3ccccc3o2)s1,0,0,-1,-2,4,14
CCCN(CC(=O)Nc1ccccc1C)C(=O)c1cccc(S(=O)(=O)N2CCc3ccccc3C2)c1,·,0,6,-21*,2,-24
CC1CCN(C2=C(NS(=O)(=O)c3ccccc3)C(=O)c3ccccc3C2=O)CC1,1,0,3,-24*,1,·
CC(C)C[C@H](NS(=O)(=O)c1ccc(F)cc1F)C(=O)N1CCC[C@H]1C(=O)NCc1ccccc1,0,0,8,-5,23*,·
Cc1sc2nc(N3CCOCC3)[nH]c(=O)c2c1-c1ccccc1,·,0,-1,3,31*,·
CCN(CC)S(=O)(=O)c1ccc(C(=O)NNC(=O)c2cccs2)cc1,·,·,2,·,·,·
CCCC#Cc1ccc2c(c1)O[C@H](CN(C)C(=O)Nc1ccc(OC)cc1)[C@@H](C)CN([C@@H](C)CO)S2(=O)=O,·,-1,·,4,18*,-17
CC(C)Cn1c(=S)[nH]c2ccccc2c1=O,-1,1,-11,2,1,·
CC(C)C(NC(=O)C1CCCCC1)C(=O)Nc1ccc2c(c1)OCCO2 (centres undefined),-2,·,12,·,·,13
COCC(=O)Nc1ccc2c(c1)C(=O)N(C)[C@@H]1CC[C@@H](CC(=O)Nc3cn(C)nc3C)O[C@H]1CO2,0,1,-13,4,·,17
CC(c1ccco1)N(C(=O)Nc1ccc(Cl)cc1)c1ccccn1 (centres undefined),·,·,·,·,·,124*
CCCC(=O)NC(c1ccccc1)c1c(O)ccc2ccccc12 (centres undefined),0,0,4,-28,-4,12
COc1cc(Cl)c(S(=O)(=O)N2CCCC2)cc1Cl,0,0,4,-12,-4,·
CCC(C)[C@H]1CN=C(N)N1CCCc1cc(OC)c(OC)c(OC)c1 (some centres undefined),0,0,2,3,23*,10
C[C@@H]1CN([C@@H](C)CO)C(=O)Cc2cc(NS(=O)(=O)c3cccs3)ccc2O[C@H]1CN(C)C(=O)Nc1ccc(C(F)(F)F)cc1,·,0,·,-4,7,-25
CC=Cc1ccc2n(c1=O)C[C@H]1[C@H](CO)[C@@H](C(=O)NCC3CC3)N(CC3CCOCC3)[C@@H]21 (mixture of isomers),0,0,·,1,-7,0
Nc1nn2c(-c3ccccc3)cc(=O)[nH]c2c1N=Nc1ccc(Br)cc1,0,1,-1,-29*,-3,·
COc1ccc(C(=O)C2CCCN(C(=O)COc3ccc(C(C)=O)cc3)C2)cc1F (centres undefined),·,44*,5,-28,-4,·
C[C@@H]1CCCCO[C@H](CN(C)C(=O)C2CCCCC2)[C@H](C)CN([C@H](C)CO)C(=O)c2cc(NS(=O)(=O)c3ccccc3)ccc2O1,0,0,-4,-7,7,89*
CC(=O)Nc1c(C(=O)O)[nH]c2ccccc12,·,·,·,·,·,99*
C[C@H](C(=O)N(C)C[C@@H]1OCc2ccccc2-c2c(n(C)c3ccccc23)C(=O)N([C@H](C)CO)C[C@H]1C)c1ccccc1,-1,0,-15,-2,3,·
O=C(N/N=C/c1cc([N+](=O)[O-])ccc1Cl)c1cnccn1,·,43*,4,14,4,5
SMILES,E-sel inducer,FGF22 binding,FN deposition inh,Ecoli rRNA inh,SIRT5 block,Statin myotox sup
O=C(C[C@H]1CC[C@@H]2NC[C@H](O)COC[C@H]2O1)NCCN1CCCC1,0,·,-5,2,-12,·
Cc1ccc(S(=O)(=O)Nc2ccc3c(c2)CC(=O)N([C@H](C)CO)C[C@H](C)[C@@H](CN(C)C(=O)Nc2ccc4c(c2)OCO4)O3)cc1,0,0,-12,0,-5,-7
COc1ccc(-c2nn(-c3ccccc3)cc2/C=N/N2C(=O)CSC2=S)cc1,·,·,-3,·,·,-18
COc1ccc(S(=O)(=O)N(C)C[C@H]2OCCCC[C@@H](C)Oc3ccc(NS(=O)(=O)c4ccc(C)cc4)cc3C(=O)N([C@H](C)CO)C[C@@H]2C)cc1,0,0,·,2,5,3
CC(C)[C@@H](C)NC(=O)N(C)C[C@@H]1OCc2ccccc2-c2c(n(C)c3ccccc23)C(=O)N([C@@H](C)CO)C[C@@H]1C,0,0,11,2,19*,-14
Cc1cccnc1NS(=O)(=O)c1ccccc1,0,44*,10,5,·,1
COc1cccc(-c2ccc([C@H]3[C@H](CO)N4C(=O)CN(C(=O)NC(C)C)C[C@@H]34)cc2)c1,0,-1,·,3,-5,·
C[C@H]1CN([C@@H](C)CO)C(=O)c2cc(NC(=O)NC3CCCCC3)ccc2O[C@@H]1CN(C)S(=O)(=O)c1cn(C)cn1,·,-1,·,4,3,20
O=C(/C=C/c1ccc(Br)cc1)NC(=S)N1CCOCC1,0,44*,3,-4,0,·
O=C(C[C@H]1C[C@H]2c3cc(NS(=O)(=O)c4ccccc4)ccc3O[C@H]2[C@@H](CO)O1)NC1CCCCC1,0,0,4,-5,-3,-3
Cc1nnc(N2CCN(c3ccccc3)CC2)[nH]c1=O,·,·,·,·,·,98*
O=C(Nc1ccccc1)N1CC(=O)N2[C@H](C1)[C@H](c1ccc(C#Cc3cccnc3)cc1)[C@@H]2CO,1,·,·,0,2,·
COC(=O)C1=C(O)/C(=C\c2ccc(OCC(=O)Nc3ccccc3)cc2)N=C1C,0,0,0,-1,-5,104*
O=S(=O)(NCC[C@@H]1CC[C@@H](NS(=O)(=O)c2ccccc2Cl)[C@H](CO)O1)c1ccc(F)cc1,0,0,·,-7,-2,7
C[C@H]1CN([C@@H](C)CO)C(=O)c2cc(NC(=O)Cn3cnnn3)ccc2O[C@@H]1CN(C)Cc1ccc(Oc2ccccc2)cc1,48*,0,·,2,3,42
CC(C)C(NC(=O)c1ccccc1Br)c1ccccc1 (centres undefined),·,43*,7,5,0,·
CNCc1cc(Br)c(OCC(=O)Nc2ccccc2OC)c(OC)c1,·,0,7,-11,24*,·
CN(CC(=O)Nc1ccc(F)cc1)C(=O)Cn1cnc2ccc([N+](=O)[O-])cc2c1=O,0,0,7,18,24*,-4
O=C(OC(c1ccccc1)c1nccc2ccccc12)c1ccccc1 (centres undefined),0,0,7,3,-3,6
Cc1ccc(S(=O)(=O)N2CCN(Cc3nc4sc(C)c(C)c4c(=O)[nH]3)CC2)cc1,·,·,·,·,·,23

# High-throughput results deposited in PubChem by Broad Institute.
